Data taken from ChEMBL document CHEMBL4819036, “Hepatoprotective Glucosyloxybenzyl 2-Hydroxy-2-isobutylsuccinates from Pleione yunnanensis” (2021).

Experiments:
HepG2 = test: Hepatoprotective activity against APAP-induced toxicity in human HepG2 cells assessed as cell survival rate at 10 uM after 48 hrs by MTT assay (reference value: 23 %); type: functional
L02 = test: Hepatoprotective activity against D-GalN-induced toxicity in human HL-7702 cells assessed as cell survival rate at 10 uM preincubated for 48 hrs followed by D-GalN stimulation for 8 hrs by MTT assay (reference value: 33 %); type: functional; conditions: time 56 hrs
In short: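 Normal human HL-7702 hepatocytes were injured with D-galactosamine at 60 mM, with test compounds at 10 μM. Viability was measured by the MTT method as OD, and survival rate was expressed as a percentage of untreated control cells. Bicyclol at 10 μM served as the positive control. Statistics compared treated cells with the D-GalN model group.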

Compound	Activity (HepG2) [%]	Activity (L02) [%]
CC(C)C[C@@](O)(CC(=O)OCc1ccc(O[C@@H]2O[C@H](CO)[C@@H](O)[C@H](O)[C@H]2O)cc1)C(=O)OCc1ccc(O[C@@H]2O[C@H](CO)[C@@H](O)[C@H](O)[C@H]2O)cc1	23	
CC(C)C[C@](CC(=O)OCc1ccc(O[C@@H]2O[C@H](COCc3ccc(O)cc3)[C@@H](O)[C@H](O)[C@H]2O)cc1)(O[C@@H]1O[C@H](CO)[C@@H](O)[C@H](O)[C@H]1O)C(=O)OCc1ccc(O[C@@H]2O[C@H](CO)[C@@H](O)[C@H](O)[C@H]2O)cc1	32	39
CC(=O)OC[C@H]1O[C@@H](O[C@@](CC(=O)OCc2ccc(O[C@@H]3O[C@H](CO)[C@@H](O)[C@H](O)[C@H]3O)cc2)(CC(C)C)C(=O)OCc2ccc(O[C@@H]3O[C@H](CO)[C@@H](O)[C@H](O)[C@H]3O)cc2)[C@H](O)[C@@H](O)[C@@H]1O	14	39
CC(C)C[C@@](O)(CC(=O)OCc1ccc(O[C@@H]2O[C@H](CO)[C@@H](O)[C@H](O)[C@H]2O)cc1)C(=O)OCc1ccc(O[C@@H]2O[C@H](CO)[C@@H](O)[C@H](O)[C@H]2OCc2ccc(O)cc2)cc1	19	49
CC(C)C[C@](CC(=O)OCc1ccc(O[C@@H]2O[C@H](CO)[C@@H](O)[C@H](O)[C@H]2O)cc1)(O[C@@H]1O[C@H](CO)[C@@H](O)[C@H](O)[C@H]1OC(=O)/C=C/c1ccc(O[C@@H]2O[C@H](CO)[C@@H](O)[C@H](O)[C@H]2O)cc1)C(=O)OCc1ccc(O[C@@H]2O[C@H](CO)[C@@H](O)[C@H](O)[C@H]2O)cc1	25	43
COC(=O)C[C@](O)(CC(C)C)C(=O)OCc1ccc(O[C@@H]2O[C@H](CO)[C@@H](O)[C@H](O)[C@H]2O)cc1	28	64
CC(C)C[C@](CC(=O)OCc1ccc(O[C@@H]2O[C@H](CO)[C@@H](O)[C@H](O)[C@H]2O)cc1)(O[C@@H]1O[C@H](CO)[C@@H](O)[C@H](O)[C@H]1OC(=O)/C=C\c1ccc(O)cc1)C(=O)OCc1ccc(O[C@@H]2O[C@H](CO)[C@@H](O)[C@H](O)[C@H]2O)cc1	21	39
CC(C)C[C@](CC(=O)OCc1ccc(O[C@@H]2O[C@H](CO)[C@@H](O)[C@H](O)[C@H]2O)cc1)(O[C@@H]1O[C@H](CO)[C@@H](O)[C@H](O)[C@H]1O)C(=O)OCc1ccc(O[C@@H]2O[C@H](CO)[C@@H](O)[C@H](O)[C@H]2O)cc1	35	
CC(C)C[C@](CC(=O)OCc1ccc(O[C@@H]2O[C@H](CO)[C@@H](O)[C@H](O)[C@H]2O)cc1)(O[C@@H]1O[C@H](CO)[C@@H](O)[C@H](O)[C@H]1OC(=O)/C=C/c1ccc(O)cc1)C(=O)OCc1ccc(O[C@@H]2O[C@H](CO)[C@@H](O)[C@H](O)[C@H]2O)cc1	23	52
CC(C)C[C@@](O)(CC(=O)OCc1ccc(O[C@@H]2O[C@H](COCc3ccc(O)cc3)[C@@H](O)[C@H](O)[C@H]2O)cc1)C(=O)OCc1ccc(O[C@@H]2O[C@H](CO)[C@@H](O)[C@H](O)[C@H]2O)cc1	27	60
CC(C)C[C@@](O)(CC(=O)OCc1ccc(O[C@@H]2O[C@H](CO)[C@@H](O)[C@H](O)[C@H]2O)cc1)C(=O)OCc1ccc(O[C@@H]2O[C@H](COCc3ccc(O)cc3)[C@@H](O)[C@H](O)[C@H]2O)cc1	28	55
CC(C)C[C@](CC(=O)O)(O[C@@H]1O[C@H](CO)[C@@H](O)[C@H](O)[C@H]1O)C(=O)OCc1ccc(O[C@@H]2O[C@H](CO)[C@@H](O)[C@H](O)[C@H]2O)cc1	27	
CC(C)C[C@@](O)(CC(=O)O)C(=O)OCc1ccc(O[C@@H]2O[C@H](CO)[C@@H](O)[C@H](O)[C@H]2O)cc1	28	
CC(C)C[C@](O)(C(=O)OCc1ccc(O[C@@H]2O[C@H](CO)[C@@H](O)[C@H](O)[C@H]2O)cc1)[C@H](O)C(=O)OCc1ccc(O[C@@H]2O[C@H](CO)[C@@H](O)[C@H](O)[C@H]2O)cc1	23	
CC(C)C[C@@](O)(CC(=O)OCc1ccc(O[C@@H]2O[C@H](CO[C@@H]3O[C@H](CO)[C@@H](O)[C@H](O)[C@H]3O)[C@@H](O)[C@H](O)[C@H]2O)cc1)C(=O)OCc1ccc(O[C@@H]2O[C@H](CO)[C@@H](O)[C@H](O)[C@H]2O)cc1	28	38
CC(C)C[C@](CC(=O)OCc1ccc(O[C@@H]2O[C@H](CO)[C@@H](O)[C@H](O)[C@H]2O)cc1)(O[C@@H]1O[C@H](CO)[C@@H](O)[C@H](O)[C@H]1OC(=O)/C=C\c1ccc(O[C@@H]2O[C@H](CO)[C@@H](O)[C@H](O)[C@H]2O)cc1)C(=O)OCc1ccc(O[C@@H]2O[C@H](CO)[C@@H](O)[C@H](O)[C@H]2O)cc1	17	38
CC(C)C[C@@](O)(CC(=O)OCc1ccc(O[C@@H]2O[C@H](CO)[C@@H](O)[C@H](O)[C@H]2O)cc1)C(=O)OCc1ccc(O[C@@H]2O[C@H](CO[C@@H]3O[C@H](CO)[C@@H](O)[C@H](O)[C@H]3O)[C@@H](O)[C@H](O)[C@H]2O)cc1	39	36
COC(=O)c1cc(OC)c2c(c1-c1c(CO)cc(OC)c3c1OCO3)OCO2 [BICYCLOL]	32	47
